In test [1] the target is T1, Pituitary adenylate cyclase-activating polypeptide type I receptor (Homo sapiens, UniProt P41586). Put plainly: Agonist activity at human recombinant PAC1 receptor expressed in CHO cells assessed as PACAP38-induced calcium mobilization at 1 uM by FLIPR assay. The class given is functional, cell-based.
Target sequence in this assay (P41586 whole entry): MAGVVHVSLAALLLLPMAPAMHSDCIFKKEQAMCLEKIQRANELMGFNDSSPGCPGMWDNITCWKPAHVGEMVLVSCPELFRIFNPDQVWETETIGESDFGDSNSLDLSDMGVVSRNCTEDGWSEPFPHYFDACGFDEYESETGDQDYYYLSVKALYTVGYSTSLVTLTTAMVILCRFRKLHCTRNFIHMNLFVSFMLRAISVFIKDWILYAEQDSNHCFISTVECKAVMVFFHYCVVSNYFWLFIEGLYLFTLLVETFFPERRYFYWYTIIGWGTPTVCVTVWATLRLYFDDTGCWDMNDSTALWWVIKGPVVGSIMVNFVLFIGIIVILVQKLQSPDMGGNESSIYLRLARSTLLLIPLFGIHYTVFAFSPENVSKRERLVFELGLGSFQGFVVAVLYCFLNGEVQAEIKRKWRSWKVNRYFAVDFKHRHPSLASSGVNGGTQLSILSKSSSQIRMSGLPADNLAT
Test [2] concerns the target T1, Pituitary adenylate cyclase-activating polypeptide type I receptor. Put plainly: Displacement of [125I]Ac-PACAP27 from human recombinant PAC1 receptor expressed in CHO cells by gamma- counter. The class given is cell-based. On the technique in general: Loss of bound radioactivity is the signal in a displacement assay; it reports binding, not function.
Target sequence in this assay (P41586 whole entry): as above
For test [3] the target is unchanged. Put plainly: Antagonist activity at human recombinant PAC1 receptor expressed in CHO cells assessed as reduction in PACAP38-induced calcium mobilization by FLIPR assay. The conditions noted are these: read-out: pA2 (converted). The class given is functional, cell-based. The essentials:
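PAC1-CHO cells were loaded with fluo-4 and preincubated 15 min with antagonist at 0.1, 1 or 10 µM. PACAP38 concentration-response curves for calcium mobilization were then recorded. pA2 was estimated by Schild plot from concentration ratios; 4-10 independent assays in duplicate.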
Target sequence in this assay (P41586 whole entry): as above

Test [4] shares this target. Put plainly: Agonist activity at human recombinant PAC1 receptor expressed in CHO cells assessed as PACAP38-induced calcium mobilization at 1 uM by FLIPR assay relative to PACAP38. The class given is functional, cell-based. In general terms: Calcium assays in cells follow changes in intracellular calcium, usually with a dye or a luminescent sensor.
Target sequence in this assay (P41586 21-468 limits assumed): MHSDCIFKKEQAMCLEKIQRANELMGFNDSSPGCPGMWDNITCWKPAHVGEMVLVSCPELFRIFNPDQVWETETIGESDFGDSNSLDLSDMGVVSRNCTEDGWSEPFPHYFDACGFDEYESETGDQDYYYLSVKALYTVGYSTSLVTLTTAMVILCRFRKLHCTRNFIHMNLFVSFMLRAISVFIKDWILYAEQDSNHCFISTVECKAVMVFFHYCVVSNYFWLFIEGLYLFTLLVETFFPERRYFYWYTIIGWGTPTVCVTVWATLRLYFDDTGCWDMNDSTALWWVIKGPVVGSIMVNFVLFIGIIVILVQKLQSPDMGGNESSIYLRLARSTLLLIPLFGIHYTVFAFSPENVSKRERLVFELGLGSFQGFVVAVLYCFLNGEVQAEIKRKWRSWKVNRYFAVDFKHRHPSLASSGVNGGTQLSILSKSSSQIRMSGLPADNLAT

Active and inactive are the calls of the source. The calls are words filed in the database; no cut-off is given here.

Turning to `CC[C@H](C)[C@H](NC(=O)CNC(=O)[C@H](CC(=O)O)NC(=O)[C@H]1CCCN1C(=O)[C@@H](N)Cc1cnc[nH]1)C(=O)N[C@@H](Cc1ccccc1)C(=O)N[C@H](C(=O)N[C@@H](CC(=O)O)C(=O)N[C@@H](CO)C(=O)N[C@@H](Cc1ccc(O)cc1)C(=O)N[C@@H](CO)C(=O)N[C@@H](CCCNC(=N)N)C(=O)N[C@@H](Cc1ccc(O)cc1)C(=O)N[C@@H](CCCNC(=N)N)C(=O)N[C@@H](CCCCN)C(=O)N[C@@H](CCC(N)=O)C(=O)N[C@@H](CCSC)C(=O)N[C@@H](C)C(=O)N[C@H](C(=O)N[C@@H](CCCCN)C(=O)N[C@@H](CCCCN)C(=O)N[C@@H](Cc1ccc(O)cc1)C(=O)N[C@@H](CC(C)C)C(=O)N[C@@H](C)C(=O)N[C@@H](C)C(=O)N[C@H](C(=O)N[C@@H](CC(C)C)C(=O)NCC(=O)N[C@@H](CCCCN)C(=O)N[C@@H](CCCNC(=N)N)C(=O)N[C@@H](Cc1ccc(O)cc1)C(=O)N[C@@H](CCCCN)C(=O)N[C@@H](CCC(N)=O)C(=O)N[C@@H](CCCNC(=N)N)C(=O)N[C@H](C(=O)N[C@@H](CCCCN)C(=O)N[C@@H](CC(N)=O)C(=O)N[C@@H](CCCCN)C(N)=O)C(C)C)C(C)C)C(C)C)[C@@H](C)O`, in test [1], the EC50 result is given as “Not Active”. Besides, the 50% inhibitory concentration (IC50) (in general, the concentration needed to halve the response being measured) in test [2] was 76.3 nM. Also, the Kb in test [3] is 35.5 nM. Further, in test [4], the Emax result was “inactive”.
Turning to `CC[C@H](C)[C@H](NC(=O)CNC(=O)[C@H](CC(=O)O)NC(=O)[C@H](CO)NC(=O)[C@@H](N)Cc1cnc[nH]1)C(=O)N(C)[C@@H](Cc1ccccc1)C(=O)N[C@H](C(=O)N[C@@H](CC(=O)O)C(=O)N[C@@H](CO)C(=O)N[C@@H](Cc1ccc(O)cc1)C(=O)N[C@@H](CO)C(=O)N[C@@H](CCCNC(=N)N)C(=O)N[C@@H](Cc1ccc(O)cc1)C(=O)N[C@@H](CCCNC(=N)N)C(=O)N[C@@H](CCCCN)C(=O)N[C@@H](CCC(N)=O)C(=O)N[C@@H](CCSC)C(=O)N[C@@H](C)C(=O)N[C@H](C(=O)N[C@@H](CCCCN)C(=O)N[C@@H](CCCCN)C(=O)N[C@@H](Cc1ccc(O)cc1)C(=O)N[C@@H](CC(C)C)C(=O)N[C@@H](C)C(=O)N[C@@H](C)C(=O)N[C@H](C(=O)N[C@@H](CC(C)C)C(N)=O)C(C)C)C(C)C)[C@@H](C)O`, the EC50 entry in test [1] is recorded as “Not Active”. Moreover, the IC50 in test [2] was 3150 nM. In addition, the Emax entry in test [4] was “inactive”.
In the same order, the values of `CC[C@H](C)[C@H](NC(=O)CNC(=O)[C@H](CC(=O)O)NC(=O)[C@H]1CCCN1C(=O)[C@@H](N)Cc1cnc[nH]1)C(=O)N[C@@H](Cc1ccccc1)C(=O)N[C@H](C(=O)N[C@@H](CC(=O)O)C(=O)N[C@@H](CO)C(=O)N[C@@H](Cc1ccc(O)cc1)C(=O)N[C@@H](CO)C(=O)N[C@@H](CCCNC(=N)N)C(=O)N[C@@H](Cc1ccc(O)cc1)C(=O)N[C@@H](CCCNC(=N)N)C(=O)N[C@@H](CCCCN)C(=O)N[C@@H](CCC(N)=O)C(=O)N[C@@H](CCSC)C(=O)N[C@@H](C)C(=O)N[C@H](C(=O)N[C@@H](CCCCN)C(=O)N[C@@H](CCCCN)C(=O)N[C@@H](Cc1ccc(O)cc1)C(=O)N[C@@H](CC(C)C)C(=O)N[C@@H](C)C(=O)N[C@@H](C)C(=O)N[C@H](C(=O)N[C@@H](CC(C)C)C(N)=O)C(C)C)C(C)C)[C@@H](C)O` are “Not Active”, 268 nM and “inactive”.

The values are drawn from ChEMBL document CHEMBL1138520, “Molecular and conformational determinants of pituitary adenylate cyclase-activating polypeptide (PACAP) for activation of the PAC1 receptor” (J Med Chem, 2009).
